From ChEMBL document CHEMBL2424587, “Antiproliferative activity of abietane diterpenoids against human tumor cells” (J Nat Prod, 2013)
Activity calls are given as the source filed them. The rule behind the calls is not given here.

How the values were obtained:
[1] = test system: HL-60; experiment: Induction of apoptosis in human HL60 cells assessed as nuclear chromatin condensation after 6 hrs by Hoechst 33258 staining-based fluorescence microscopy; type: functional, cell-based
[2] = test system: HL-60; experiment: Induction of apoptosis in human HL60 cells assessed as release of Smac/DIABLO to cytosolic fraction by Western blotting analysis; type: functional, cell-based
[3] = test system: HL-60; experiment: Induction of apoptosis in human HL60 cells assessed as procaspase-9 cleavage at 3 uM after 24 hrs by immunoblotting analysis; type: functional, cell-based
Outline: (§1)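 HL-60 cells treated 24 h with 3 μM; immunoblots of lysates probed with antibodies that recognize both pro-caspases and cleaved caspases, and for PARP.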

[4] = test system: HL-60; experiment: Induction of apoptosis in human HL60 cells assessed as reduction in mitochondrial membrane potential at 3 uM after 24 hrs by JC-1 staining-based flow cytometry in presence of cyclosporin A; type: functional, cell-based
Outline: (§2)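 HL-60 cells exposed to 3 μM diterpene for 24 h alongside permeability transition pore inhibitors cyclosporin A (25 μM, 24 h) or bongkrekic acid (25−50 μM, 24 h). Apoptosis was scored by flow cytometry. Mitochondrial membrane potential was read by JC-1 fluorescence on flow cytometry.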

[5] = test system: HL-60; experiment: Induction of apoptosis in human HL60 cells assessed as procaspase-8 cleavage at 3 uM after 24 hrs by immunoblotting analysis; type: functional, cell-based; outline: as §1
[6] = test system: SK-MEL-1; experiment: Cytotoxicity against human SK-MEL-1 cells after 72 hrs by MTT assay; type: functional, cell-based; conditions: SK-MEL-1, 72 h
Outline: (§3)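 MTT assay: 1 × 10^4 exponentially growing cells per well incubated 72 h over a range of compound concentrations; MTT 0.5 mg/mL for 4 h at 37 °C, then 10% SDS in 0.05 M HCl overnight at room temperature in the dark; absorbance at 570 nm. Leukemia and SK-MEL-1 lines grown in RPMI 1640, MCF-7 in DMEM, both with 10% heat-inactivated FBS. IC50 given as mean ± SEM of 3–5 independent experiments, each in triplicate.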

[7] = test system: HL-60; experiment: Induction of apoptosis in human HL60 cells assessed as early apoptotic cells at 3 uM after 24 hrs by AnnexinV-FITC/propidium iodide staining-based flow cytometry (reference value: 1.6%); type: functional
Outline: (§4)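 HL-60 cells given 3 μM for 24 h, stained with annexin V-FITC and propidium iodide, and analysed by flow cytometry; annexin+/PI− cells scored as early apoptotic and double-positive cells as late; three separate experiments.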

[8] = test system: MOLT-3; experiment: Cytotoxicity against human MOLT3 cells after 72 hrs by MTT assay; type: functional, cell-based; conditions: MOLT-3, 72 h; outline: as §3
[9] = test system: HL-60; experiment: Induction of apoptosis in human HL60 cells using DEVD-pNA as substrate assessed as caspase-3/7 activation at 3 uM after 24 hrs relative to control; type: functional
Outline: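 HL-60 cells treated with 3 μM diterpene for 24 h. Lysates were assayed for cleavage of chromogenic tetrapeptide substrates DEVD-pNA (caspase-3/7), IETD-pNA (caspase-8) and LEHD-pNA (caspase-9). Activity is expressed as n-fold over untreated control. Mean ± SE of three independent experiments, each in triplicate.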

[10] = test system: HL-60; experiment: Induction of apoptosis in human HL60 cells assessed as release of AIF to cytosolic fraction by Western blotting analysis; type: functional, cell-based
[11] = test system: HL-60; experiment: Induction of apoptosis in human HL60 cells assessed as procaspase-6 cleavage at 3 uM after 24 hrs by immunoblotting analysis; type: functional, cell-based; outline: as §1
[12] = test system: HL-60; experiment: Induction of ROS-mediated cell death in human HL60 cells preincubated for 2 hrs in presence of NAC; type: functional, cell-based
Outline: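 Antioxidant test in HL-60 cells: NAC 10 mM added with the diterpene, or NAC and diterpene preincubated together for 2 h before addition to cells; cell death then measured.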

[13] = test system: HL-60; experiment: Cell cycle arrest in human HL60 cells assessed as accumulation at S phase at 3 uM after 24 hrs by […]propidium iodide staining-based flow cytometry (reference value: 32%); type: functional
[14] = test system: HL-60; experiment: Induction of apoptosis in human HL60 cells assessed as hypodiploid cells after 24 hrs by flow cytometry in presence of caspase-8 inhibitor Z-IETD-FMK; type: functional, cell-based
Outline: (§5)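 HL-60 cells pretreated 1 h with caspase inhibitor, then given diterpene for 24 h; hypodiploid cells counted by flow cytometry; mean ± SE of three independent experiments in triplicate.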

[15] = test system: HL-60; experiment: Induction of apoptosis in human HL60 cells assessed as nuclear chromatin fragmentation after 6 hrs by Hoechst 33258 staining-based fluorescence microscopy; type: functional, cell-based
[16] = test system: HL-60; experiment: Induction of apoptosis in human HL60 cells after 24 hrs by flow cytometry in presence of caspase-9 inhibitor Z-LEHD-FMK; type: functional, cell-based; outline: as §5
[17] = test system: HL-60; experiment: Cytotoxicity against human HL60 cells after 72 hrs by MTT assay; type: functional, cell-based; conditions: HL-60, 72 h; outline: as §3
[18] = test system: HL-60; experiment: Induction of apoptosis in human HL60 cells assessed as release of cytochrome c to cytosolic fraction by Western blotting analysis; type: functional, cell-based
[19] = test system: HL-60; experiment: Induction of apoptosis in human HL60 cells assessed as PARP cleavage at 3 uM after 24 hrs by immunoblotting analysis; type: functional, cell-based; outline: as §1
[20] = test system: HL-60; experiment: Induction of apoptosis in human HL60 cells assessed as reduction in mitochondrial membrane potential at 3 uM after 24 hrs by JC-1 staining-based flow cytometry in presence of bongkrekic acid; type: functional, cell-based; outline: as §2
[21] = test system: HL-60; experiment: Induction of apoptosis in human HL60 cells assessed as hypodiploid cells at 3 uM after 24 hrs by flow cytometry (reference value: 4.4 +/- 0.8%); type: functional
[22] = test system: HL-60; experiment: Induction of apoptosis in human HL60 cells assessed as procaspase-4 cleavage at 3 uM after 24 hrs by immunoblotting analysis; type: functional, cell-based; outline: as §1
[23] = test system: HL-60; experiment: Induction of apoptosis in human HL60 cells assessed as externalization of phosphotidylserine at 3 uM after 24 hrs by AnnexinV-FITC/propidium iodide staining-based flow cytometry; type: functional, cell-based; outline: as §4
[24] = test system: U-937; experiment: Cytotoxicity against human U937 cells overexpressing Bcl-2 protein after 72 hrs by MTT assay; type: functional, cell-based; conditions: U-937, 72 h
[25] = test system: PBMC; experiment: Cytotoxicity against human PBMC cells up to 3 uM after 24 hrs by MTT assay; type: cell-based
Outline: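 PBMC from heparinized blood of healthy volunteers, isolated on Ficoll-Paque, cultured in parallel with HL-60 cells for 24 h at the stated concentrations; viability measured by MTT; Student's t-test versus untreated control.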

[26] = test system: HL-60; experiment: Induction of apoptosis in human HL60 cells assessed as DNA fragmentation at 3 uM after 24 hrs by […]; type: functional, cell-based
[27] = test system: MCF7; experiment: Cytotoxicity against human MCF7 cells after 72 hrs by MTT assay; type: functional, cell-based; conditions: MCF7, 72 h; outline: as §3
[28] = test system: HL-60; experiment: Induction of apoptosis in human HL60 cells assessed as hypodiploid cells at 3 uM by flow cytometry; type: functional, cell-based; conditions: TDE = time-dependent effect
[29] = test system: HL-60; experiment: Induction of apoptosis in human HL60 cells assessed as late apoptotic cells at 3 uM after 24 hrs by AnnexinV-FITC/propidium iodide staining-based flow cytometry (reference value: 3.1%); type: functional; outline: as §4
[30] = test system: HL-60; experiment: Induction of apoptosis in human HL60 cells at 3 uM after 24 hrs by flow cytometry in presence of Z-VAD-FMK; type: functional, cell-based
Outline: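 HL-60 cells pretreated with pancaspase inhibitor Z-VAD-FMK (100 μM), then given diterpene (3 μM) for 24 h. Hypodiploid (sub-G1) apoptotic cells were counted by flow cytometry. Mean ± SE of three independent experiments, each in triplicate.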

[31] = test system: HL-60; experiment: Cytotoxicity against human HL60 cells overexpressing neomycin-resistant gene after 72 hrs by MTT assay; type: functional, cell-based

Row | Structure (SMILES) | Activity [1] | Activity [2] | Activity [3] | Activity [4] | Activity [5] | IC50 [6] [nM] | Activity [7] [%] | IC50 [8] [nM] | fold change (FC) [9] | Activity [10] | Activity [11] | Activity [12] | Activity [13] [%] | Activity [14] | Activity [15] | Activity [16] | IC50 [17] [nM] | Activity [18] | Activity [19] | Activity [20] | also measured
1 | COc1ccc(C(=O)OC2=C(C(C)C)C(=O)C3=C(C2=O)[C@@]2(C)CCCC(C)(C)[C@@H]2[C@H](O)[C@H]3OC(C)=O)cc1 | Active | Active | Active | Active | Active | 7200 | 30.2 | 1500 | 2 | Active | inactive | inactive | 21 | Active | Active | Active | 2700 | Active | Active | Active | Activity [21]: 34.5%; Activity [22]: Active; Activity [23]: Active; IC50 [24]: 2100 nM; Activity [25]: Non-toxic; Activity [26]: Active; IC50 [27]: 3100 nM; Activity [28]: tde; Activity [29]: 30.2%; Activity [30]: Active; Activity [31]: Active
2 | CC(=O)O[C@H]1C2=C(C(=O)C(OC(=O)c3ccc(Cl)cc3)=C(C(C)C)C2=O)[C@@]2(C)CCCC(C)(C)[C@@H]2[C@@H]1O | Active | Active | Active | Active | Active | 4000 | 28.8 | 1400 | 2 | Active | inactive | inactive | 23 | Active | Active | Active | 2400 | Active | Active | Active | Activity [21]: 40.4%; Activity [22]: Active; Activity [23]: Active; IC50 [24]: 1100 nM; Activity [25]: Non-toxic; Activity [26]: Active; IC50 [27]: 2900 nM; Activity [28]: tde; Activity [29]: 28.8%; Activity [30]: Active; Activity [31]: Active
3 | CC(=O)O[C@H]1C2=C(C(=O)C(OC(=O)c3ccccc3)=C(C(C)C)C2=O)[C@@]2(C)CCCC(C)(C)[C@@H]2[C@@H]1OC(=O)c1ccccc1 | Active | Active | Active | Active | Active | 3100 | 20.7 | 6900 | 2 | Active | Active | inactive | 16 | inactive | Active | Active | 3600 | Active | Active | Active | Activity [21]: 48%; Activity [22]: Active; Activity [23]: Active; IC50 [24]: 600 nM; Activity [25]: Non-toxic; Activity [26]: Active; IC50 [27]: 25500 nM; Activity [28]: tde; Activity [29]: 20.7%; Activity [30]: Active; Activity [31]: Active
